Tests used:
Jurkat = test: Effective concentration required for inhibition of necroptosis in FADD deficient Jurkat T cells treated with TNF-alpha; assay type: functional, cell-based; conditions: Homo sapiens
Outline: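 FADD-deficient human Jurkat T cells given human TNFα 10 ng/mL plus rising concentrations of inhibitor for 24 h. Viability read by luminescent ATP-based assay and corrected for nonspecific toxicity. EC50 from nonlinear regression of sigmoid variable-slope dose–response curves, log inhibitor concentration versus viability.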

[1] = Plasma concentration in male mouse after 30 min intravenous administration; assay type: ADME
Outline: (§1)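 Male CD-1 mice dosed intravenously at 1 mg/kg in 10% propylene glycol/normal saline (0.16 mg/mL). Brain and plasma concentrations measured at set post-injection times, and brain-to-plasma ratio calculated.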

[2] = Ratio between concentration in brain to that of plasma was determined n male mouse after 30 min intravenous administration; assay type: ADME; outline: as §1
[3] = Clearance value in female mouse upon intravenous administration; assay type: ADME, organism-based; conditions: in vivo, read-out: CLs
Outline: (§2)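 CD-1 mice of each sex given a single intravenous dose of 1 mg/kg. Vehicle was 10% propylene glycol in normal saline, dosing solution 0.16 mg/mL. Plasma pharmacokinetics followed over 8 h to give AUC, Cmax, half-life, Vss and clearance.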

[4] = Brain concentration in male mouse after 30 min intravenous administration; assay type: ADME; outline: as §1
[5] = Plasma concentration in male mouse after 180 min intravenous administration; assay type: ADME; outline: as §1
[6] = Volume of distribution at steady state was determined in male mouse upon intravenous administration; assay type: ADME, organism-based; conditions: in vivo; outline: as §2
[7] = Maximum concentration in male mouse upon intravenous administration; assay type: ADME, organism-based; parameters: route intravenous; conditions: in vivo; outline: as §2
[8] = Maximum concentration in female mouse upon intravenous administration; assay type: ADME, organism-based; parameters: route intravenous; conditions: in vivo; outline: as §2
[9] = Area under curve concentration in female mouse after 8 hours of intravenous administration; assay type: ADME; parameters: time < 8 hr, route intravenous; conditions: in vivo; outline: as §2
[10] = Area under curve concentration in male mouse after 8 hours of intravenous administration; assay type: ADME; parameters: time < 8 hr, route intravenous; conditions: in vivo; outline: as §2
[11] = Clearance value in male mouse upon intravenous administration; assay type: ADME, organism-based; conditions: in vivo, read-out: CLs; outline: as §2

SMILES | EC50 (Jurkat) [nM] | further results
CN1C(=O)NC(Cc2cn(C)c3c(Cl)cccc23)C1=O (stereo unspecified) | 3800 | 
CCCCN1C(=O)NC(Cc2c[nH]c3c(Cl)cccc23)C1=O (stereo unspecified) | 850 | 
CN1C(=O)C(Cc2cn(C)c3ccccc23)NC1=S (stereo unspecified) | > 10000 | 
CN1C(=O)C(Cc2c[nH]c3c(Br)cccc23)NC1=S (stereo unspecified) | 160 | 
O=C1NC(Cc2c[nH]c3c(Cl)cccc23)CO1 (stereo unspecified) | > 10000 | 
CN1C(=O)C(Cc2c[nH]c3c(Cl)cccc23)NC1=S (stereo unspecified) | 180 | 
CN1CC(Cc2c[nH]c3c(Cl)cccc23)NC1=O (stereo unspecified) | > 10000 | 
CN1C(=O)NC(Cc2c[nH]c3ccccc23)C1=O (stereo unspecified) | 1300 | 
CN1C(=O)NC(Cc2c[nH]c3c(OCc4ccccc4)cccc23)C1=O (stereo unspecified) | > 10000 | 
CN1C(=O)C(Cc2c[nH]c3c(F)cccc23)NC1=S (stereo unspecified) | 260 | 
CCN1C(=O)N[C@@H](Cc2c[nH]c3c(Cl)cccc23)C1=O | 180 | 
COc1cccc2c(CC3NC(=O)N(C)C3=O)c[nH]c12 (stereo unspecified) | 710 | 
CN1C(=O)NC(Cc2c[nH]c3c(Cl)cc(Cl)cc23)C1=O (stereo unspecified) | > 10000 | 
Cc1[nH]c2ccccc2c1CC1NC(=O)N(C)C1=O (stereo unspecified) | > 10000 | 
CN1C(=O)NC(Cc2c[nH]c3c(F)cccc23)C1=O (stereo unspecified) | 590 | 
CN1C(=O)N[C@@H](Cc2c[nH]c3c(Cl)cccc23)C1=O | 230 | 
COc1ccc2[nH]cc(CC3NC(=O)N(C)C3=O)c2c1 (stereo unspecified) | > 10000 | 

SMILES | EC50 (Jurkat) [nM] | further results
Cc1cccc2c(CC3NC(=O)N(C)C3=O)c[nH]c12 (stereo unspecified) | 330 | 
CN1C(=O)C(Cc2c[nH]c3c(Cl)cccc23)N(C)C1=O (stereo unspecified) | > 10000 | 
CN1C(=O)C(Cc2c[nH]c3ccccc23)NC1=S (stereo unspecified) [NECROSTATIN] | 490 | 
CN1C(=O)C(Cc2cn(C)c3c(Cl)cccc23)NC1=S (stereo unspecified) | > 10000 | 
CN1C(=O)NC(Cc2csc3ccccc23)C1=O (stereo unspecified) | 5600 | 
O=C1NC(=O)C(Cc2c[nH]c3ccccc23)N1 (stereo unspecified) | > 10000 | 
CC(C)N1C(=O)NC(Cc2c[nH]c3c(Cl)cccc23)C1=O (stereo unspecified) | > 10000 | 
CN1C(=O)N[C@H](Cc2c[nH]c3c(Cl)cccc23)C1=O | 50 | 
O=C1NC(=S)NC1Cc1c[nH]c2ccccc12 (stereo unspecified) | > 10000 | 
CN1C(=O)C(Cc2csc3ccccc23)NC1=S (stereo unspecified) | 4800 | 
CN1C(=O)OC(Cc2c[nH]c3c(Cl)cccc23)C1=O (stereo unspecified) | 380 | 
CN1C(=O)NC(Cc2c[nH]c3cc(Cl)ccc23)C1=O (stereo unspecified) | 5700 | 
COc1cccc2c(CC3NC(=S)N(C)C3=O)c[nH]c12 (stereo unspecified) | 630 | 
CN1C(=O)NC(Cc2c[nH]c3c(Cl)cccc23)C1=O (stereo unspecified) | 210 | concentration at 0.5 h [1]: 310 nM; Kp at 0.5 h [2]: 2.4; clearance [3]: 100 mL/min/kg; concentration at 0.5 h [4]: 740 nM; concentration at 3 h [5]: 3 nM; Vss [6]: 2.5 L/kg; Vd ([6]; male, read-out: Vss): 2.5 L/kg; Cmax [7]: 873 ng/mL; Cmax [8]: 573 ng/mL; AUC at 8 h [9]: 165 ng·h/mL; AUC at 8 h [10]: 274 ng·h/mL; clearance [11]: 61 mL/min/kg
CN1C(=O)NC(Cc2c[nH]c3cccc(Cl)c23)C1=O (stereo unspecified) | 9200 | 
CN1C(=O)C(Cc2c[nH]c3cc(Cl)ccc23)NC1=S (stereo unspecified) | > 10000 | 
CCCCOc1cccc2c(CC3NC(=O)N(C)C3=O)c[nH]c12 (stereo unspecified) | 270 | 

Source: ChEMBL document CHEMBL1143645, “Structure-activity relationship study of novel necroptosis inhibitors” (Bioorg Med Chem Lett, 2005)
